{
  "source": "PubChem BioAssay AID624204",
  "about": "(Sanford-Burnham Center for Chemical Genomics, 2012)",
  "note": "Out of some 360,000 compounds screened, about 770 (0.21%) were called active. Shown is part of a subset that was picked to be rich in actives. Unmarked numbers belong to inactive results.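 The calls were made as follows: active = inhibition at least 30% at 10 µM, raw YFP signal under a set limit, fluorescence ratio 0.5 to 1.5; inactive = the rest.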",
  "data": [
    {"molecular_target": "Sentrin-specific protease 1 (Homo sapiens) (UniProt Q9P0U3)", "sequence (Q9P0U3 419-644 limits assumed)": "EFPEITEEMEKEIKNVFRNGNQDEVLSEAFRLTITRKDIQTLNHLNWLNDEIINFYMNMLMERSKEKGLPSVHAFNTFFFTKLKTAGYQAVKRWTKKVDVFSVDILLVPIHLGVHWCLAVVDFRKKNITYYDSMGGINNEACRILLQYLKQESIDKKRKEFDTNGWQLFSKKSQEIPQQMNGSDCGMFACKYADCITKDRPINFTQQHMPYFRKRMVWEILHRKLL", "experiment": "human SENP1 catalytic domain inhibitors, primary screen, biochemical, FRET, uHTS (AID 624204);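 also: 0% = enzyme with DMSO and 100% = no enzyme wells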", "settings": "recombinant SENP1 catalytic domain, CyPet-SUMO1-YPet FRET cleavage; at 10 µM; hits give high values", "procedure,_shortened": "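Test system: human SENP1 catalytic domain; medium: Tris pH 8 buffer plus EDTA, NaCl, BME, BSA, NP40, catalase; incubation: 50 min reaction at room temperature; technique: FRET, CFP and YFP emission; controls: no-enzyme low control and enzyme-plus-DMSO high control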", "values": [
      {"smiles": "CCCOC(=O)C1C2c3ccccc3C(c3ccccc32)C1C(=O)O", "note": "(stereo not given)", "inhibition": "-1.79%"},
      {"smiles": "COc1ccccc1N=Nc1c(O)[nH]c(=S)[nH]c1=O", "inhibition": "48.9% (active)"},
      {"smiles": "CCOCCc1c(O)[nH]c(=S)[nH]c1=O", "inhibition": "-0.672%"},
      {"smiles": "O=C1N=c2ccccc2=C/C1=C\\c1c(O)[nH]c(=S)[nH]c1=O", "inhibition": "-11.3%"},
      {"smiles": "CC(CC(C#N)(c1ccccc1)c1ccccc1)N1CCCCC1", "note": "(stereo not given)", "inhibition": "1.04%"}
    ]}
  ]
}
